Results gathered from unrelated publications.
Target: Serine/threonine-protein kinase Nek11 (NEK11, Homo sapiens, UniProt Q8NG66)
One construct used (Q8NG66 1-645): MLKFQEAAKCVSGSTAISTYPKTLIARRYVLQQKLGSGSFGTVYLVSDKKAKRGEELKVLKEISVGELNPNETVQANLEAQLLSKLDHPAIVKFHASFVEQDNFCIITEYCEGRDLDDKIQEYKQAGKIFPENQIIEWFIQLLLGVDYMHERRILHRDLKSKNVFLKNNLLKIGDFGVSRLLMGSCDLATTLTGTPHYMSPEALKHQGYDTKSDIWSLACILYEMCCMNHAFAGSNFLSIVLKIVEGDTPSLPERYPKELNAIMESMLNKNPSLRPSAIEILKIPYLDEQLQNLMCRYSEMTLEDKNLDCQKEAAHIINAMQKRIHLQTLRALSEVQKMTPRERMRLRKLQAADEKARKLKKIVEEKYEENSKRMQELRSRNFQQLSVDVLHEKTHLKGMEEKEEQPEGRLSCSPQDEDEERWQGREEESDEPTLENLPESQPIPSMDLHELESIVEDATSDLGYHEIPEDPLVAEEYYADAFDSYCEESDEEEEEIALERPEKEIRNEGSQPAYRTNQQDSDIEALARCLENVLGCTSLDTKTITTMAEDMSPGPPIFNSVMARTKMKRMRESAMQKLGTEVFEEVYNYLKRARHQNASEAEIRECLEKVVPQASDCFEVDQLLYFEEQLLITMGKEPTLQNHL

| Compound | effect on | method | concentration | remaining binding [%] |
| --- | --- | --- | --- | --- |
| Cc1cc(C)c(-n2ccn3nc(-c4cccnc4)cc23)cc1NC(=O)c1cc(C#N)cc(S(F)(F)(F)(F)F)c1 | cell-free assay | competition with immobilised ligand | 0.1 µM | 86.1 |
| CN(C)c1nccc(-c2cnc3ncccn23)n1 | binding |  | 1 µM | 81 |
| CNC(=O)[C@@H]1CC[C@@H](n2c(-c3ccc4cnccc4c3)nc3ccc(C(=O)NCc4cccc(C(N)=O)c4)cc32)C1 | binding | competition with immobilised ligand | 1 µM | 100 |
| Cc1cnn2ncc(-c3ccnc(N(C)C)n3)c2c1 | binding |  | 1 µM | 98 |
| CNCc1ccccc1-c1csc([C@H](C)Nc2nc(C)nc3cc(OC)c(OC)cc23)c1 | cell-free assay | competition with immobilised ligand | 1 µM | 100 |
| N[C@H]1CCN(c2nccc(-c3cnn4ncccc34)n2)C1 | binding |  | 1 µM | 71 |
| O=C(NCCCN1CCOCC1)c1ccc(Nc2nccc(-c3cc4ccccc4s3)n2)cc1 | binding | competition with immobilised ligand | 1 µM | 75 |
| Nc1ncc2c(n1)-c1c([nH]c3ccc(C#CC4CC4)cc13)CCCC2 | binding | competition with immobilised ligand | 1 µM | 84 |
| O=S(=O)(NC1CCC(c2cc(F)ccc2F)(S(=O)(=O)c2ccc(Cl)cc2)CC1)C(F)(F)F (stereo not drawn) | cell-free assay | competition with immobilised ligand | 1 µM | 100 |
| O=C(NCCCN1CCOCC1)c1ccc(Nc2ncc(Cl)c(-c3ccc(Cl)s3)n2)cc1 | binding | competition with immobilised ligand | 1 µM | 88 |
| C[C@@H](c1ccc(-n2cnc3c(N)ncnc32)cc1)N1CCc2nn(C)c(Cc3ccccc3)c2C1=O | binding | competition with immobilised ligand | 0.1 µM | 78 |
| C=CC(=O)N1CCC(C(=O)NCC(=O)N2CCN(c3nc(-c4cnc(N)nc4C(F)F)nc(N4CCOCC4)n3)CC2)CC1 | binding | competition with immobilised ligand | 1 µM | 69 |
| COc1ccc2c(c1)O[C@H](c1ccc(OC)c(OC)c1)C[C@@H]2NC(=O)C1(c2ccc3c(c2)OC(F)(F)O3)CC1 | cell-free assay | competition with immobilised ligand | 1 µM | 88 |
| COc1cnc(Nc2cccc(S(N)(=O)=O)c2)nc1N1CCN(c2ccccc2)CC1 | binding | competition with immobilised ligand | 1 µM | 90 |
| CN(C)c1nccc(-c2cnn3ncccc23)n1 | binding |  | 1 µM | 100 |
| O=C(c1ccc(Nc2ncc(Cl)c(-c3ccc(Cl)s3)n2)cc1)N1CCC(N2CCCC2)CC1 | binding | competition with immobilised ligand | 1 µM | 100 |
| O=C(N[C@H]1CCCCC/C=C\C2C[C@@]2(C(=O)O)NC(=O)[C@@H]2C[C@@H](Oc3ccncc3)CN2C1=O)OC1CCCC1 (stereo partly drawn) | binding | competition with immobilised ligand | 1 µM | 100 |
| CN(c1nccc(-c2cnn3ncccc23)n1)C1CC1 | binding |  | 1 µM | 100 |
| O=C(Nc1c[nH]nc1C(=O)NC1CCNCC1)c1cc(F)cc(F)c1 | binding | competition with immobilised ligand | 1 µM | 91 |
| CC(=O)C1=C(C)N(c2cccc(C(F)(F)F)c2)C(=O)N[C@@H]1c1ccc(C#N)nc1 | cell-free assay | competition with immobilised ligand | 1 µM | 100 |
| CC1CCCN1c1nccc(-c2cnn3ncccc23)n1 (stereo not drawn) | binding |  | 1 µM | 100 |
